# Compounds with a hit are over-represented: about 1.9% of the library has one in this group of screens.
# HCV NS3 hel inh: inhibitors of HCV NS3 helicase, primary screen, biochemical, Cy5 molecular beacon fluorescence; NS3 helicase DNA unwinding; inhibition, % at 10.9 µM; 290,000 tested, 0.56% active; AID 1800, 2009;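 active = inhibition above the mean of all tested compounds plus 3 SD, set per campaign, cut at about 35% in these data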;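 also: 0% = DMSO wells and 100% = thioflavine S control wells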
#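 System: Hepatitis C virus NS3 helicase domain fragment enzyme | Reagent: Annealed dual-labelled DNA beacon duplex, ATP-started | Compound dosing: 10.9 µM single point, 0.8% DMSO | Incubation: 1 h reaction at 25 °C, ATP-initiated | Technique: Cy5 fluorescence | Evaluation: Percent inhibition from t60/t0 fluorescence ratio | Benchmarks: Low DMSO, high thioflavine S at 110 µM | Replication: Singlicate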
# HCV core dimer: inhibitors of HCV core protein dimerization, primary screen, biochemical, TR-FRET, high-throughput | AID 1899, 2009 | inhibition, % at 5 µM | 300,000 tested, 0.33% active | TR-FRET GST/Flag-core106 dimerization, 1536-well;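 active = inhibition above the mean of all tested compounds plus 3 SD, set per screening campaign, cut at about 45% in these data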
#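 Material: GST/Flag-tagged HCV core106 proteins. Incubation: 4 h, 22.5 °C incubation. Read-out basis: inhibition (%) from 671 over 617 nm ratio. Measured by: TR-FRET, excitation 340 nm, emission 617 and 671 nm.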
# p-CIP stab down: p/CIP-EGFP fusion destabilizers, primary screen, fluorescence, F442A cells; 16 h; decrease of EGFP signal, % at 10 µM; 290,000 tested, 0.01% active;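 active = EGFP signal decrease of at least 30% at 10 µM or well 3 SD below plate mean, unless failing retest; inactive = the rest, including hits failing retest or dose response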
# GPR7 antagonist: GPR7 receptor antagonists, primary screen, cell-based, fluorescence, single concentration | inhibition, % at 4.4 µM | GPR7-expressing cells, fluorescence antagonist assay | 290,000 tested, 1.1% active | Neuropeptides B/W receptor type 1 (Homo sapiens), P48145; in the data active = inhibition above about 16%, passing the limit was not always enough;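 also: cells stimulated with the agonist NPW; 0% = agonist with vehicle and 100% = vehicle without agonist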
# Target sequence (P48145 whole entry, looked up): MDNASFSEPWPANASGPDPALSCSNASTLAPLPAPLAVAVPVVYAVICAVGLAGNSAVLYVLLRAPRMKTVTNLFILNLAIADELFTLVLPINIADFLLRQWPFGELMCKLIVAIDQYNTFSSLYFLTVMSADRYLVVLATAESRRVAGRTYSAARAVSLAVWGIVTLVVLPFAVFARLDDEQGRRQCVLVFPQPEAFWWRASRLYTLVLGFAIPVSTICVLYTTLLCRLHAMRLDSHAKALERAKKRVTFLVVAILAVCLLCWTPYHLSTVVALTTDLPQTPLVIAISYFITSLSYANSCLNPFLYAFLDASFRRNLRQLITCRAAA
# DNA FID counter-1: compounds displacing fluorescent DNA intercalator, primary screen, artefact control for HCV NS3 helicase inhibitor project, biochemical, FID fluorescence. DNA fluorescent intercalator displacement. inhibition, % at 7.9 µM. 290,000 tested, 0.17% active;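 also: 0% = vehicle and 100% = reference compound; higher means more ethidium bromide displaced from hairpin DNA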
# NS3 helicase cf: HCV NS3 helicase inhibitors, retest, confirmation, biochemical, Cy5 molecular beacon fluorescence, triplicate; shares compounds with HCV NS3 hel inh; NS3 helicase DNA unwinding; inhibition, % at 10.9 µM; 1,600 tested, 31% active;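 active = inhibition above the mean of all tested compounds plus 3 SD, cutoff set per campaign, cut at about 36% in these data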
# DNA FID counter-2: compounds displacing fluorescent DNA intercalator, artefact control for HCV NS3 helicase inhibitor project, biochemical, FID fluorescence, triplicate; shares compounds with HCV NS3 hel inh; DNA fluorescent intercalator displacement; inhibition, % at 7.9 µM; 1,600 tested, 4% active;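 also: 0% = vehicle and 100% = reference compound; higher means more displacement of ethidium bromide from the DNA hairpin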
# The depositor's hits bear a star; / = no result shown. Rule as the data show it, unless noted: active = inhibition above about 37%; inactive = the rest.
SMILES,HCV NS3 hel inh,HCV core dimer,p-CIP stab down,GPR7 antagonist,DNA FID counter-1,others
CC(=O)Nc1ccc(NC(=O)c2nc(S(=O)(=O)Cc3ccccc3)ncc2Cl)cc1,-2.9,4.1,-17.4,2.9,-6.2,
CC(C)(C)C1CCc2[nH]nc(C(=O)O)c2C1 (configuration not stated),36.6*,12.1,1.5,-12.2,-15.0,NS3 helicase cf=-14.3;DNA FID counter-2=-1.5
CCN(CCO)c1nc(SC)nc2c1sc1nc(-c3ccco3)c3c(c12)CCC3,36.5*,80.2*,-3.8,0.0,-23.4,NS3 helicase cf=81.4*;DNA FID counter-2=26.6
CC1C/C(=C/c2ccco2)C(=O)/C(=C/c2ccco2)C1 (configuration not stated),27.4,25.5,-4.1,-3.2,-23.9,
Cc1nsc2nc3c(F)c(F)c(F)c(F)c3cc12,1.3,3.1,1.9,-16.4,2.1,
O=C(Nc1cccc2cccc(NC(=O)c3ccco3)c12)c1ccco1,0.1,48.1*,-1.9,-6.5,0.7,
CN(C)CCNc1oc(COc2ccc(-c3ccccc3)cc2)nc1C#N,-65.5,-7.3,-16.9,-5.2,16.1,
CCn1c(C)nc2cc(OC)ccc21,-4.4,-0.1,-3.0,-3.0,7.0,
CCS(=O)(=O)C1=NN2C(=N)/C(=C\c3ccc(OS(=O)(=O)c4ccccc4)cc3)C(=O)N=C2S1,3.2,13.0,-12.7,8.8,17.0,
COc1ccc(OC)c(NC(=O)c2ccc(OC3CSC3)cc2)c1,-6.4,2.8,0.9,7.0,-18.4,
Cc1ccc([N+](=O)[O-])cc1NC(=O)Cc1cccs1,23.2,54.1*,9.0,-2.6,-5.3,
CCOc1ccc(OCCCCN(C)C)cc1,49.0*,-1.8,-0.4,9.2,14.1,NS3 helicase cf=-7.2;DNA FID counter-2=14.8
CCCCc1cc(=O)oc2cc(C)cc(OCC(=O)Nc3ccccn3)c12,1.6,-7.2,9.9,-19.5,-17.9,
O=C1/C(=C/c2cccs2)CCC/C1=C\c1cccs1,71.8*,38.9,-6.2,-1.5,-19.6,NS3 helicase cf=-2.9;DNA FID counter-2=0.8
CCCCCCCCCCCCN1C/C(=C\C(=O)OCC)c2cc(C(F)(F)F)ccc2S1(=O)=O,25.2,12.0,-11.6,-12.4,-18.6,
O=C(O)c1cc(NC(=S)NC(=O)C(c2ccccc2)c2ccccc2)ccc1Cl,41.0*,8.5,-18.4,-7.8,-27.9,NS3 helicase cf=76.5*;DNA FID counter-2=-4.5
CC(=O)N1C=Cc2c(c(C)c3c([nH]c4ccccc43)c2C)C1,39.3*,/,-26.4,-9.3,32.2,NS3 helicase cf=22.6;DNA FID counter-2=34.6
COc1ccc(CC(=O)Nc2ccc(-c3nnc(-c4ccccc4)o3)cc2)cc1OC,5.2,82.7*,-0.9,-1.2,-2.8,
N=C1/C(=C\c2ccc(SCc3ccco3)o2)C(=O)N=C2SC=NN12,53.2*,1.6,-59.5,3.5,-1.9,NS3 helicase cf=63.0*;DNA FID counter-2=-1.3
N#Cc1c(NC(=O)c2ccccc2Cl)n(Cc2ccccc2)c2nc3ccccc3nc12,41.1*,20.2,-6.3,12.3,-4.8,NS3 helicase cf=37.5*;DNA FID counter-2=17.9
Cc1ccc2c(c1)N(C(C)C(=O)NCc1cccs1)C(=O)CO2 (configuration not stated),7.2,2.1,13.6,-8.4,-10.9,
O=C(CNC(=O)c1ccccc1Cl)NCC(c1cccs1)N1CCOCC1 (configuration not stated),/,5.4,/,/,/,
Cc1cc(=O)n2c(c1C#N)SC1CCCCC12O (configuration not stated),55.1*,6.7,2.1,4.1,-0.3,NS3 helicase cf=-11.7;DNA FID counter-2=-0.1
O=C(CC1SC(=O)N(c2ccccc2)C1=O)Nc1ccccc1 (configuration not stated),37.9*,-3.7,-14.3,-7.3,-17.0,NS3 helicase cf=-22.5;DNA FID counter-2=12.1
O=C(Nc1cccc(-n2cnnn2)c1)c1ccoc1COc1ccc(Cl)cc1,-9.5,2.5,-8.3,-7.2,-4.4,
SMILES,HCV NS3 hel inh,HCV core dimer,p-CIP stab down,GPR7 antagonist,DNA FID counter-1,others
CCC(=O)N1CCc2cc(S(=O)(=O)NCCc3ccc(S(N)(=O)=O)cc3)ccc21,1.5,-12.2,0.9,-5.1,-12.9,
CN(C(=O)CSc1nc(N)cc(N)n1)C1CCS(=O)(=O)C1 (configuration not stated),4.5,-6.2,3.4,-13.7,-7.5,
COc1ccc(S(=O)(=O)N2CCN(Cc3ccccc3)CC2)cc1OC,97.1*,/,1.7,-19.4,-20.9,NS3 helicase cf=-12.5;DNA FID counter-2=-8.3
O=C(O)CCc1ccc(-c2cccs2)n1Cc1ccco1,41.0*,2.5,4.5,-8.6,-28.2,NS3 helicase cf=-10.9;DNA FID counter-2=-6.6
NC1=C(c2ccccc2)C(=O)NC1=O,36.7*,-1.6,2.2,24.7,-8.2,NS3 helicase cf=-10.8;DNA FID counter-2=20.0
O=C1c2c(O)cccc2Cc2cccc(O)c21,/,58.5*,/,/,/,
CCC(C(=O)N/N=C(\C)c1cccnc1)c1ccccc1 (configuration not stated),-7.5,2.3,-6.4,-24.9,-22.4,
COc1ccccc1CCNC(=O)CSc1ccc(-c2cccs2)nn1,44.5*,4.6,2.0,-5.8,-25.6,NS3 helicase cf=-10.4;DNA FID counter-2=-14.1
Cc1ccccc1NC(=O)c1ccccc1N(C)S(=O)(=O)c1ccccc1,/,2.6,/,/,/,
CCOC(=O)/C=C(C)\C=C\c1c[nH]c2ccccc12,45.4*,-3.3,-2.9,-3.8,-16.5,NS3 helicase cf=2.4;DNA FID counter-2=10.0
O=C(Cc1cccs1)Nc1ccc(S(=O)(=O)N2CCCCC2)cc1,7.1,72.0*,-0.4,3.4,-13.3,
O=C(NCCCN1CCCC1)c1ccc2c(c1)N(Cc1cccc(Cl)c1)C(=O)c1ccccc1S2=O (configuration not stated),-86.2,-0.3,0.4,24.5,18.2,
COCC(C)NC(=O)c1cccc(Cl)c1 (configuration not stated),-2.2,-10.5,-9.9,-9.9,4.4,
O=C(CCCN1C(=O)/C(=C/c2ccco2)SC1=S)Nc1ccccc1C(=O)O,45.7*,6.0,-15.2,-6.0,6.8,NS3 helicase cf=72.5*;DNA FID counter-2=25.9
Cn1c(SCC(=O)CC(=O)Nc2ccccc2)nnc1-c1ccc(O)cc1,8.0,-13.5,5.4,-1.9,-14.9,
Cc1ccc2oc(-c3cccc(NC(=S)NC(=O)/C=C/c4ccco4)c3)nc2c1,11.3,56.8*,-18.2,3.1,-13.9,
Clc1ccc2[nH]c3c(NCCN4CCOCC4)ncnc3c2c1,3.6,-7.1,-8.0,-1.6,9.7,
N#CCN(N=Nc1ccccc1)c1ccccc1,-14.8,-0.3,-18.5,-1.8,-5.0,
Cc1ccc(OCC(=O)Nc2nnc(S(=O)(=O)N3CCC(C)CC3)s2)cc1,36.0*,35.6,-4.3,-13.4,-34.5,NS3 helicase cf=-15.8;DNA FID counter-2=-5.8

# Source: PubChem
